Reference: the RNAGym collection of RNA variant scans (doi:10.1126/science.aae0568)
This sample holds only a part of the variants without activity.

B1: tRNA (parent)
chain: GUUCCGUUGGCGUAAUGGUAACGCGUCUCCCUCCUAAGGAGAAGACUGCGGGUUCGAGUCCCGUACGGAACG

Variants of: B1
Experiment: yeast fitness relative to wild type (ratio to wild type); higher = fitter; tRNA-Arg(CCU), competitive growth, 37 C, YPD
Method in brief: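 Variants of the tRNA-Arg(CCU) gene were chemically synthesised with a 3% per-site mutation rate across 69 sites and placed at the native genomic locus in Saccharomyces cerevisiae. Six parallel replicates of the pooled strains were competed in YPD at 37°C for 24 hours, and gene amplicons from the start and end populations were read by 100-nucleotide paired-end sequencing. Darwinian fitness relative to wild type was derived from changes in genotype frequencies. Genotypes required ≥ 100 starting reads, and estimates < 0.5 were set to 0.5.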

Going from G6C G18A G58A to G6C G10A A36U G51C A69C, the yeast fitness rises from ≤ 0.5 to 0.624.

Compared with G6C C11G C27U A42G C66U, G6C U13C C31G C33A is lower in yeast fitness: 0.552 for the first, ≤ 0.5 for the second.

Going from U7A C11G C29U to U7A A21U A45C, the yeast fitness falls from 0.555 to ≤ 0.5.

U7A A14U A20C U28C C46U G58A and G6C U32A G41A C46U cannot be ordered by yeast fitness: ≤ 0.5 for the first, ≤ 0.5 for the second.

Going from U7A A57U to G6C C33U G38C G52C C62U, the yeast fitness falls from 0.572 to ≤ 0.5.

First: G6C A42C
Second: G6C U8C C29G C61U
The yeast fitness of the first is higher: 0.808 for the first, ≤ 0.5 for the second.

U7A A20G C31U A57G A70C and G6C C24U G38C A40G U47C cannot be ordered by yeast fitness: ≤ 0.5 for the first, ≤ 0.5 for the second.

U7A C22A A57C and G6C G39C C55G cannot be ordered by yeast fitness: ≤ 0.5 for the first, ≤ 0.5 for the second.

Compared with U7A A14G A65C, U7A C27U U28C is lower in yeast fitness: 0.662 for the first, ≤ 0.5 for the second.

U7A A36U U64C and G6C U16C G41C G51A C55U cannot be ordered by yeast fitness: ≤ 0.5 for the first, ≤ 0.5 for the second.

Going from U7A C22G C30U U32C A37G A70G to G6U G68C, the yeast fitness rises from ≤ 0.5 to 0.794.

Compared with G6C C34U G52C, U7A A15C C27A C61G is lower in yeast fitness: 0.565 for the first, ≤ 0.5 for the second.

G6C U13C C24A C27G A36U and G6C G17A A36U C46A C49U C66A cannot be ordered by yeast fitness: ≤ 0.5 for the first, ≤ 0.5 for the second.

Going from U7A A15G G23A to U7A C27U C29U, the yeast fitness falls from 0.638 to ≤ 0.5.

G6C U7A G39C C55U A70G and G6C C22A C31G A65C cannot be ordered by yeast fitness: ≤ 0.5 for the first, ≤ 0.5 for the second.

G6C C11A G23U G48C and U7A C22U C66G G68C cannot be ordered by yeast fitness: ≤ 0.5 for the first, ≤ 0.5 for the second.

G6C U16G A20C G25A A43U G50A C55U and U7A A20G C46G G63C G67C A69U cannot be ordered by yeast fitness: ≤ 0.5 for the first, ≤ 0.5 for the second.

Going from G6C U8A A45U U53C G67A A69C to G6C G12C A15U A21C C49U G51C U53C, the yeast fitness falls from 0.775 to ≤ 0.5.

U7A C11G C60A and G6C A42C C49U cannot be ordered by yeast fitness: ≤ 0.5 for the first, ≤ 0.5 for the second.

Going from G6C U8C C27U G48A A57G to G6C C34U C66U A70U, the yeast fitness rises from ≤ 0.5 to 0.639.

G6C G38C C60A and G6C C29G C61U cannot be ordered by yeast fitness: ≤ 0.5 for the first, ≤ 0.5 for the second.

G6C U7C C31G and G6C G52C A57U cannot be ordered by yeast fitness: ≤ 0.5 for the first, ≤ 0.5 for the second.

Going from G6C U8G G10C A37G C62U U64A to U7A C24G C55G, the yeast fitness falls from 0.504 to ≤ 0.5.

Going from U7A C27G C34U to U7A A21G C30G A36G C46G A57U, the yeast fitness rises from ≤ 0.5 to 0.545.

First: G6C G58C
Second: G6C C31U C34G
The yeast fitness of the first is higher: 1.01 for the first, ≤ 0.5 for the second.

G6C U35C U59C and G6U G18C C49G cannot be ordered by yeast fitness: ≤ 0.5 for the first, ≤ 0.5 for the second.

G6C G38C C46A G67U and G6C U8C C60A C62U cannot be ordered by yeast fitness: ≤ 0.5 for the first, ≤ 0.5 for the second.

Compared with G6C U8C G25A, G6C G25A A43U G67C is lower in yeast fitness: 0.581 for the first, ≤ 0.5 for the second.

Compared with G6C U13G G18A C55A, G6C U8C G58C A69U is higher in yeast fitness: 0.514 for the first, 0.528 for the second.

Compared with G6C G52A C55G, G6C A43C G50A A70U is higher in yeast fitness: ≤ 0.5 for the first, 0.519 for the second.

Going from G6C C34A to G6C C34U, the yeast fitness rises from 0.611 to 0.648.

G6C G17A A36U and U7A A15C C27A U47C G58C cannot be ordered by yeast fitness: ≤ 0.5 for the first, ≤ 0.5 for the second.

First: G6C A45C G67C
Second: U7A A20U C55A C66U
The yeast fitness of the first is lower: 0.536 for the first, 0.894 for the second.

G6C U59A C60U and U7A A20G G23A U26G A65G C66G cannot be ordered by yeast fitness: ≤ 0.5 for the first, ≤ 0.5 for the second.

Compared with G6C G12A C33U A65G A70G, G6C U35C is higher in yeast fitness: ≤ 0.5 for the first, 0.866 for the second.

Going from U7A A20C G58A G63A to U7A C22G C30U A37G A70G, the yeast fitness rises from ≤ 0.5 to 0.563.

Compared with G6C A42C C49U C62U, G6C U8C A42G is higher in yeast fitness: ≤ 0.5 for the first, 0.575 for the second.

Going from G6U to G6C C24U G67C, the yeast fitness falls from 0.918 to 0.537.

Compared with G6C G12A G58C, G6C C27G U28C C62G is lower in yeast fitness: 0.964 for the first, ≤ 0.5 for the second.

First: U7A C29A G58A C61G A70U
Second: G6C U13A
The yeast fitness of the first is lower: 0.665 for the first, 0.718 for the second.

G6C C31U U35A C46G G48A C49U U64C and G6C U16G G39C cannot be ordered by yeast fitness: ≤ 0.5 for the first, ≤ 0.5 for the second.

U7A A37U G50A U53C C62A A69U and G6C A37G A40U A45C C60G cannot be ordered by yeast fitness: ≤ 0.5 for the first, ≤ 0.5 for the second.

G6C G25C A37U G39C C62G and U7A A20C A21G G23A A70U cannot be ordered by yeast fitness: ≤ 0.5 for the first, ≤ 0.5 for the second.

Compared with G6C U7A C34U C61U, U7A C22A C31G U32G A42G G52A C62A is lower in yeast fitness: 0.658 for the first, ≤ 0.5 for the second.

G6C G10A A36U G63A and G6C C11U C27G G41C cannot be ordered by yeast fitness: ≤ 0.5 for the first, ≤ 0.5 for the second.

Going from U7A A21G U28A C29U G58A to U7A A15G G18A, the yeast fitness rises from 0.598 to 0.669.

Going from G6C C11A U32A A42G C55U to U7A A14C C30A A36G C62U G63A A70U, the yeast fitness falls from 0.605 to ≤ 0.5.

G6C G10C C11U C55U C61G C62G and G6C U8C G23C C30A A42C G48C G52C cannot be ordered by yeast fitness: ≤ 0.5 for the first, ≤ 0.5 for the second.

Going from G6C C46G A70C to G6C U8C A21C, the yeast fitness falls from 0.511 to ≤ 0.5.

Compared with G6C U19C C22A U35C A69U, G6C A65C is higher in yeast fitness: ≤ 0.5 for the first, 0.872 for the second.

First: G6C G44C A65G A70C
Second: G6C C24G C27G C29A C34U
The yeast fitness of the first is lower: ≤ 0.5 for the first, 0.684 for the second.

First: G6C U53C
Second: G6C U13A U54A A57C
The yeast fitness of the first is higher: 0.865 for the first, ≤ 0.5 for the second.

Compared with U7A A42G, U7A A40U A45G C46U is lower in yeast fitness: 0.655 for the first, ≤ 0.5 for the second.

First: G6C U19C U32A A42C
Second: G6C A42U C49U
The yeast fitness of the first is lower: ≤ 0.5 for the first, 0.595 for the second.

Going from G6C G63C A69G to G6C U7A C46U, the yeast fitness rises from ≤ 0.5 to 0.577.

First: G6C C27U A57C A70U
Second: U7A A42G G68C
The yeast fitness of the first is higher: 0.537 for the first, ≤ 0.5 for the second.

First: G6C G25A C27G
Second: G6C C55G
The yeast fitness of the first is lower: 0.591 for the first, 0.695 for the second.

First: G6C C55A
Second: U7A A21G C61G C66G
The yeast fitness of the first is higher: 0.717 for the first, ≤ 0.5 for the second.

Compared with G6C G50A A69U, G6C C11U A21C G52A C61A G67C is lower in yeast fitness: 0.682 for the first, ≤ 0.5 for the second.

U7A C11A C30U U32A and G6C G39C A45U C61U cannot be ordered by yeast fitness: ≤ 0.5 for the first, ≤ 0.5 for the second.

First: G6C C33G G38C
Second: G6C G50C A69U
The yeast fitness of the first is lower: ≤ 0.5 for the first, 0.554 for the second.

Compared with G6C C29G C66G, G6C C33U is higher in yeast fitness: ≤ 0.5 for the first, 0.644 for the second.

G6C A36C A65C G67A and G6C U16A G18C C22G G52C G68A cannot be ordered by yeast fitness: ≤ 0.5 for the first, ≤ 0.5 for the second.

G6C C31U A43G A69U and U7A C24U C33A cannot be ordered by yeast fitness: ≤ 0.5 for the first, ≤ 0.5 for the second.

Going from G6C G25A A65G to G6C C22G C27G A45U A57G A70G, the yeast fitness falls from 0.595 to ≤ 0.5.

Going from U7A A15G G23A G63C to U7A A20G C29U A57C, the yeast fitness falls from 0.557 to ≤ 0.5.

U7A C22G C30U A37G and G6C G9A A21U U28G C34U A45C cannot be ordered by yeast fitness: ≤ 0.5 for the first, ≤ 0.5 for the second.

First: U7A A70C
Second: G6C A45C G56A
The yeast fitness of the first is higher: 0.817 for the first, 0.568 for the second.

G6C G18C A21G A40U C49U and G6C U8C C34G A45G A65U cannot be ordered by yeast fitness: ≤ 0.5 for the first, ≤ 0.5 for the second.

G6U U32A G56C and U7A C11U A36U G58C cannot be ordered by yeast fitness: ≤ 0.5 for the first, ≤ 0.5 for the second.

Compared with G6C C11A C66G, G6C U19C C29U G38C U47C is lower in yeast fitness: 0.592 for the first, ≤ 0.5 for the second.

G6C A37G A70C and G6C G23C C24A C66U cannot be ordered by yeast fitness: ≤ 0.5 for the first, ≤ 0.5 for the second.

Compared with U7A A20C U26A, G6C A37C is higher in yeast fitness: ≤ 0.5 for the first, 0.693 for the second.

U7A A21C C33A A45U A69U and G6C C24U C27G cannot be ordered by yeast fitness: ≤ 0.5 for the first, ≤ 0.5 for the second.

Compared with G6C A43U, G6C A43C is lower in yeast fitness: 0.831 for the first, 0.739 for the second.

First: G6C G39C
Second: G6C U8C C11U U19C A20U A42C A65C A69U
The yeast fitness of the first is higher: 0.7 for the first, ≤ 0.5 for the second.

U7A A15U G63A G67A and G6C A40G A42G A57C C66U cannot be ordered by yeast fitness: ≤ 0.5 for the first, ≤ 0.5 for the second.

G6C C22A C31G C49G G68C and G6C U19C G38C G44C C46A cannot be ordered by yeast fitness: ≤ 0.5 for the first, ≤ 0.5 for the second.

First: U7A A45C
Second: U7A C11U G17C C30G A37C G48C G51A
The yeast fitness of the first is higher: 0.737 for the first, ≤ 0.5 for the second.

G6C C24U G52A and G6C U8C C49A cannot be ordered by yeast fitness: ≤ 0.5 for the first, ≤ 0.5 for the second.

G6C U26C C31A G38C and U7A A37C G51A G67A cannot be ordered by yeast fitness: ≤ 0.5 for the first, ≤ 0.5 for the second.

G6C C34G A65G and U7A A36C G56A cannot be ordered by yeast fitness: ≤ 0.5 for the first, ≤ 0.5 for the second.

U7A C27A G50C and U7A C27G C34G U54A cannot be ordered by yeast fitness: ≤ 0.5 for the first, ≤ 0.5 for the second.

For U7A C22G C30U A37G C55A, the yeast fitness was ≤ 0.5.
